Shown are actives, neighbours in structure and some others; about 3.1% of the full set was active somewhere.
hERG rescue: hERG (human) protection from proarrhythmic block | CHO-hERG, FluxOR thallium flux, dofetilide IC70 present | activation (rescue from dofetilide block), less the hit threshold, % at 10 µM | 0.51% of 310,000 active | Q12809 | AID 1511;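 active = activation above the mean of controls blocked by dofetilide plus 5 SD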;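 also: thallium influx through hERG after potassium depolarization seen as dye fluorescence rise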
Target sequence (Q12809 whole entry, looked up): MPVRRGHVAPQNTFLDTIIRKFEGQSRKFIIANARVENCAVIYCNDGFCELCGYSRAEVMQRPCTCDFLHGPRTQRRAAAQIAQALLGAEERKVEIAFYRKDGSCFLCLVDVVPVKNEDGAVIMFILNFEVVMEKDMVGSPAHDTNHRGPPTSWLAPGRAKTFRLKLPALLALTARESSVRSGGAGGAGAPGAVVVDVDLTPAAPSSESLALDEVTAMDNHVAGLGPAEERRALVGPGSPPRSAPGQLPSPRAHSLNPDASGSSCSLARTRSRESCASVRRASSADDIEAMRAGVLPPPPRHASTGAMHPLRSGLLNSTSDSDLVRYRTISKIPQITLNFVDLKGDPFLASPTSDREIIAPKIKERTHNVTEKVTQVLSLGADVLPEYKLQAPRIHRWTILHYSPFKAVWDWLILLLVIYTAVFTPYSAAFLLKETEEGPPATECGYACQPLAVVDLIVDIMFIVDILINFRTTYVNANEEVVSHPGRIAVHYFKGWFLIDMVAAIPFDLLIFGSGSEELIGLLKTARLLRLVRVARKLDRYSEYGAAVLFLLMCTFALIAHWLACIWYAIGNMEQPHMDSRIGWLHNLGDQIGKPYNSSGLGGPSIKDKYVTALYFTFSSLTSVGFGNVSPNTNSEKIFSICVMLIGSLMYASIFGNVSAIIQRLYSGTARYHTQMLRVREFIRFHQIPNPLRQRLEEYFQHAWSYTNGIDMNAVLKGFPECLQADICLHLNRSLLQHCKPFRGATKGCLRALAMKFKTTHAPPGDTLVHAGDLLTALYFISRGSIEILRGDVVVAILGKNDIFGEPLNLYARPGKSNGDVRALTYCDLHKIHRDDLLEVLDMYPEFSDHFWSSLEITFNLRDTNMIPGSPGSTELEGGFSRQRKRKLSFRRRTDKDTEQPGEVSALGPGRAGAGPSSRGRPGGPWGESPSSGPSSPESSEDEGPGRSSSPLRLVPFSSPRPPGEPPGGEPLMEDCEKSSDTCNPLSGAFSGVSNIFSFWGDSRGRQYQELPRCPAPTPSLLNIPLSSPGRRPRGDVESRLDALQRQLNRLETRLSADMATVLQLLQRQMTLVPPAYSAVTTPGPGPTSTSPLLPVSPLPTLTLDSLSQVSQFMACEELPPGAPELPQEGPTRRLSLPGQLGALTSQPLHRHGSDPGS
KCNK3 block: human KCNK3 channel inhibition, primary screen | B-score at 10 µM | 0.84% of 340,000 active | O14649 | CHO-KCNK3 thallium flux, FluxOR fluorescence; hits give low values;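 active = B-score under library mean minus 4 SD, starting fluorescence ratio at most library mean plus 5 SD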;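 also: more negative B-score means stronger inhibition of thallium flux through KCNK3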
KCNQ1 inh: blocks the human KCNQ1 potassium channel. P51787. AID 2642. CHO-K1 KCNQ1, FluxOR thallium flux fluorescence; hits give high values. B-score at 10 µM. 1.3% of 310,000 active;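 active = compounds whose thallium flux B-score, printed positive for inhibition, exceeds three library SD while starting fluorescence stays within three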;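 also: channel opened by potassium depolarization with thallium stimulus after 20 min compound exposure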
KCNK9 block: human KCNK9 channel inhibition | AID 488922 | B-score at 10 µM | HEK293 KCNK9, FluxOR thallium flux fluorescence; hits give low values | 1.2% of 310,000 active;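 active = ratio B-score over 3 SD below the library mean, with starting fluorescence within 5 SD of its mean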;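 also: negative B-score means less thallium flux so channel inhibition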
KCNQ1 act: human KCNQ1 channel potentiation or activation; P51787; B-score at 10 µM; 0.35% of 310,000 active; CHO-K1 KCNQ1, thallium flux FluxOR fluorescence; hits give high values;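 active = fluorescence ratio B-score, a plate-corrected score, at least three library SD, with initial intensity B-score within 5 SD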
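Test system: CHO-K1 cells stably expressing KCNQ1 / Medium: assay buffer / Also added: depolarizing K+/Tl+ stimulus, K2SO4 and Tl2SO4 each 12.5 mM in 5x stock / Incubation: 90 min dye loading and 20 min compound exposure, both at room temperature / Signal: thallium influx via FluxOR fluorescence, kinetic imaging / Evaluation: B score of baseline-normalized fluorescence ratio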
KCNK9 block conf: confirmation of human KCNK9 potassium channel inhibitors; AID 492992; inhibition, % at 10 µM; shares compounds with KCNK9 block; HEK293 KCNK9 cells, FluxOR thallium flux fluorescence; 43% of 4,900 active;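 active = thallium signal inhibited by more than 5 SD of the compound-free buffer control wells, on both duplicate plates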;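 also: 0% = assay buffer control wells without compound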
Kir2-1 spec: selectivity of KCNK9 modulators against mouse Kir2.1; inhibition, % at 10 µM; AID 492993; shares compounds with KCNK9 block; 4% of 4,900 active; Kir2.1 cells, FluxOR thallium flux fluorescence;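 active = thallium signal drop more than 5 SD beyond the mean of the no-compound control wells, seen in both duplicate plates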;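 also: signal is fluorescence rise after thallium addition divided by baseline fluorescence; plate controls were assay buffer only for no effect and full block by chlorpromazine control for full effect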
KCNK9 uninduced: second counter-screen for KCNK9 modulators: effect in non-induced cells. shares compounds with KCNK9 block. non-induced KCNK9-HEK293, FluxOR thallium flux. inhibition, % at 10 µM. 40% of 4,900 active. AID 492997;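 active = thallium signal drop beyond 5 SD of the untreated control mean, on both duplicate plates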;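 also: plate controls were buffer only IC0 wells for no effect and SID17386958 at its maximal inhibitory level for full effect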
KCNK3 inh conf: confirmation of human KCNK3 two-pore domain potassium channel inhibitors; shares compounds with KCNK3 block; ratio percent of control, % at 10 µM; CHO-KCNK3 thallium flux, FluxOR fluorescence; 0% buffer, 100% carvedilol maximal block; AID 651638; 99% of 2,400 active;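 active = ratio percent of control, averaged over triplicates, above buffer control mean plus 5 SD, cut at about 64% in these data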;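 also: ratio is the fluorescence rise from min to max over baseline after thallium stimulus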
KCNK3 uninduced: activity in cells without induced KCNK3 expression | shares compounds with KCNK3 block | non-induced KCNK3 parental cells, FluxOR thallium flux; hits give low values | thallium flux ratio (lower = more inhibition) at 10 µM | 40% of 2,400 active | AID 651747;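 active = thallium flux ratio, averaged over three wells, more than 5 SD below the buffer control mean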;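 also: host cells are CHO cells without KCNK3 induction; ratio is peak minus trough fluorescence over baseline then normalized to buffer controls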
* marks the source's active call; other numbers are inactive results; i = inactive; x = no result given.

SMILES | hERG rescue | KCNK3 block | KCNQ1 inh | KCNK9 block | KCNQ1 act | KCNK9 block conf | Kir2-1 spec | KCNK9 uninduced | KCNK3 inh conf | KCNK3 uninduced
Cc1ccc(N2C(=O)c3ccccc3C2Nc2ccc(S(=O)(=O)N3CCOCC3)cc2)nc1 (centres undefined) | -10.0 | i | i | i | i | x | x | x | x | x
C/C(=N\NC(=O)Cc1c(Cl)cccc1Cl)c1cccnc1 | -10.5 | i | i | i | i | x | x | x | x | x
Cc1cc(Br)ccc1NC(=O)CN(C)Cc1cccs1 | -12.2 | -9.02* | i | -11.7* | i | 43.0%* | i | 28.0%* | 100.3* | i
C=CCn1c(COc2ccc(Cl)cc2)nnc1SCC(=O)N/N=C/c1cccc(O)c1 | -9.2 | i | i | i | i | x | x | x | x | x
CCCCn1c(N)c(N(CCC(C)C)C(=O)COC(=O)/C=C/c2ccc(F)cc2)c(=O)[nH]c1=O | x | i | x | x | x | x | x | x | x | x
COc1ccc(NC(=O)COc2ccccc2C)cc1S(=O)(=O)N1CCCCC1 | -9.5 | i | i | i | i | x | x | x | x | x
COc1ccccc1-c1cc(C(F)(F)F)nc(S(C)(=O)=O)n1 | -9.7 | i | i | i | i | x | x | x | x | x
CCOC(=O)c1c(NC(=O)Cn2nc(C(F)F)cc2C(F)F)sc(C)c1C | -7.8 | -13.4* | i | -10.2* | i | 57.0%* | i | 46.5%* | 107.3* | i
O=C(NN=C1CCCC1)c1[nH]c2ccc(Br)cc2c1-c1ccccc1 | -16.0 | i | 7* | -8.67* | i | i | i | i | 90.7* | i
COC(=O)N/N=C/c1cc(Br)ccc1O | -2.8 | i | i | i | i | x | x | x | x | x
COc1cc(/C=N/Nc2nc(Nc3ccc(C)cc3)nc(-n3nc(C)cc3C)n2)cc(OC)c1OC | -13.0 | i | i | i | i | x | x | x | x | x
O=C(COC(=O)[C@H](Cc1ccccc1)NC(=O)c1ccco1)Nc1ccccc1OC(F)F | x | i | x | x | x | x | x | x | x | x
O=C(CCCSc1nnc(SCCCC(=O)c2ccc(F)cc2)s1)c1ccc(F)cc1 | -17.8 | -10.7* | i | i | i | i | i | i | 100.0* | i
Nc1ncnc2c1cnn2-c1ccccc1 | -2.5 | i | i | i | i | x | x | x | x | x
COc1cc(C(=O)OCC(=O)Nc2cccc(S(=O)(=O)N3CCOCC3)c2)ccc1OCC(C)C | -7.6 | i | i | i | i | x | x | x | x | x
CCCSc1ccc([C@@H]2[C@H]3C(=O)N(CC)C(=O)[C@H]3[C@]3(C(=O)OC)CCCCN23)cc1 | -5.4 | i | i | i | i | x | x | x | x | x
COc1ccc(C(C)=O)cc1COC(=O)c1cc2ccccc2cc1O | -9.3 | -13* | i | -14.9* | i | 31.5%* | i | 29.0%* | 109.3* | i
c1ccc(N2CCN(c3ncnc4scc(-c5cccs5)c34)CC2)cc1 | -9.9 | -8.88* | i | -13.3* | i | 42.5%* | i | 35.5%* | 148.3* | 0.111*
Cc1cc2c(cc1S(=O)(=O)NCCc1ccc(Cl)cc1)OCC(=O)N2 | -7.8 | i | i | i | i | x | x | x | x | x
CC(C)(C)c1ccccc1OCCOCCN1CCCCCC1 | -17.9 | i | i | i | i | x | x | x | x | x
CCOc1ccc(OCCSc2nnnn2C2CCCCC2)cc1 | -11.5 | -12.1* | i | -14.1* | i | 68.0%* | i | 44.0%* | 118.3* | 0.156*
O=C(OCC(=O)N1CCCc2ccccc21)c1cccc(S(=O)(=O)N2CCOCC2)c1 | -7.5 | i | i | i | i | x | x | x | x | x
CCOC(=O)Cn1c(=O)cc(C)c2cccc(C)c21 | -14.9 | i | i | i | i | i | i | i | x | x
COc1cccc(C(=O)Nc2nc(-c3ccc4c(c3)OCO4)cs2)c1 | -16.2 | -10.4* | i | -8.99* | i | 26.0%* | i | 25.5%* | 121.3* | 0.136*
CCCCSc1nc(SCC(=O)NCc2ccco2)c2c3c(sc2n1)COC(C)(CC)C3 (centres undefined) | -21.3 | i | i | i | i | i | i | i | x | x
SMILES | hERG rescue | KCNK3 block | KCNQ1 inh | KCNK9 block | KCNQ1 act | KCNK9 block conf | Kir2-1 spec | KCNK9 uninduced | KCNK3 inh conf | KCNK3 uninduced
COc1ccc(-n2c(C)cc(/C=C3\C(=N)N4N=C(CC(=O)N5CCOCC5)SC4=NC3=O)c2C)cc1 | -6.6 | i | i | i | i | x | x | x | x | x
CCOc1ccc(C(C)(C)C)cc1S(=O)(=O)n1nc(C)cc1C | -2.5 | -8.83* | 6* | -9.59* | i | 53.5%* | i | 37.5%* | 113.3* | i
CN(CCOc1ccc(Cl)cc1)Cc1cccc(S(=O)(=O)N(C)C)c1 | -8.2 | -9.17* | i | -9.72* | i | 45.0%* | i | 51.5%* | 103.0* | i
CC(C)Oc1ccccc1C1Nc2ccccc2C(=O)N1c1ccc2c(c1)OCCO2 (centres undefined) | -3.5 | -10.1* | i | -13.3* | i | 67.0%* | i | 27.5%* | 100.3* | 0.157*
COc1ccc2c(COC(=O)c3cccc(S(=O)(=O)NCC(C)C)c3)cc(=O)oc2c1 | -22.0 | -10.9* | i | -9.27* | i | i | i | i | 138.3* | 0.137*
Cc1cc(C)cc(NC(=O)c2ccc(Cn3nc(C)c(Cl)c3C)o2)c1 | -13.1 | -9.4* | i | -10.2* | i | i | i | i | 137.3* | 0.115*
Cc1ccc(C2CC2C(=O)NNC(=S)Nc2cccc(C)c2)cc1 (centres undefined) | 0.0 | i | i | i | i | i | i | i | x | x
COc1cccc(NC(=O)C(NCCc2ccc(S(N)(=O)=O)cc2)c2ccccc2)c1 (centres undefined) | -11.7 | -8.73* | i | -8.96* | i | 38.5%* | i | 31.0%* | 106.3* | i
CCN(CC)S(=O)(=O)c1cccc(C(=O)Nc2ccc3c(c2)OCO3)c1 | -18.1 | i | i | i | i | x | x | x | x | x
Cc1ccc(C)c(OCCNc2ccc([N+](=O)[O-])cn2)c1 | -3.5 | i | i | i | i | x | x | x | x | x
Cc1nc(N2CCC(C)CC2)c2c(C)c(C(=O)Nc3cccc(C(F)(F)F)c3)sc2n1 | -8.8 | -9.42* | 13* | i | i | i | i | 30.5%* | 126.0* | 0.13*
CCc1ccc(NC(=O)C2CCCN2S(=O)(=O)c2ccc3c(c2)n(C)c(=O)c(=O)n3C)cc1 (centres undefined) | -7.6 | i | i | i | i | x | x | x | x | x
CCN(C(=O)CSc1nc2n[nH]c(C)c2c(=N)n1-c1ccc(Cl)c(C)c1)c1cccc(C)c1 | -7.6 | -12* | i | -21.2* | i | 68.5%* | i | 40.0%* | 96.7* | 0.13*
